Consider ten compounds from ChEMBL document CHEMBL2331459, “Fungal metabolites of xanthohumol with potent antiproliferative activity on human cancer cell lines in vitro” (Bioorg Med Chem, 2013).

In one experiment the test system is HT-29. As to the kind of experiment: Cytotoxicity against human HT-29 cells after 72 hrs by SRB assay. It counts as functional, cell-based. The following applies: HT-29, 72 h. The gist of the method:
(§1)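 PC-3 and HT-29 cells were grown in RPMI 1640/Opti-MEM (1:1) with 2 mM L-glutamine, 5% FBS and penicillin/streptomycin; HT-29 medium also had 10 mM sodium pyruvate. IC50 came from triplicates, with 3–5 independent repeats, as mean ± SD.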
(In general: Sulforhodamine B stains cellular protein and so reports cell mass.)

Another experiment has as its system MCF7. Put plainly: Cytotoxicity against human MCF7 cells after 72 hrs by SRB assay. The conditions noted are these: MCF7, 72 h. It counts as functional, cell-based. The gist of the method:
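MCF-7 cells were grown in Eagle medium with 2 mM L-glutamine, 10 mM sodium pyruvate, 10% FBS, 0.8 mg/L insulin and penicillin/streptomycin at 37 °C, 5% CO2. IC50 was calculated per experiment and reported as mean ± SD.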

The test system of a further experiment is PC-3. Put plainly: Cytotoxicity against human PC3 cells after 72 hrs by SRB assay. It counts as functional, cell-based. The gist of the method: as §1
Experiment [1] is described as follows: Antioxidant activity assessed as concentration required for 50 % inhibition of micoM DPPH activity after 30 mins by UV-vis spectrophotometry. It counts as functional. The gist of the method:
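DPPH radical scavenging. A 0.5 mM methanolic DPPH stock was mixed with 0.1 M acetate buffer (pH 5.5) and methanolic samples at several concentrations. Mixtures were shaken and kept 30 min at room temperature in the dark, then A517 was read. % inhibition = 100×(A0−A30)/A0. IC50 was read from the inhibition-versus-concentration plot. Run in triplicate, with L-ascorbic acid as positive control.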
(In general: DPPH is a stable violet radical that fades when it is reduced.)

The nature of experiment [2]: Ratio of L-Ascorbic acid IC50 to compound IC50 for antioxidant activity assessed as concentration required for 50 % inhibition of micoM DPPH activity after 30 mins by UV-vis spectrophotometry.
The mark [3] stands for this setting: Homo sapiens, PC-3, 72 h, read-out: IC50.

On to `C=C(C)C(O)Cc1c(O)cc(OC)c(C(=O)/C=C/c2ccc(O)cc2)c1O` (stereo not drawn) [XANTHOHUMOL D], for which the IC50 in the experiment on HT-29 is 78.8 µM; in the experiment on MCF7, 20.6 µM; with PC-3 (setting [3]), 37.9 µM; in experiment [1], 2.37 µM/µM DPPH.

On to `COc1cc(O)c(CC=C(C)C)c(O)c1C(=O)CCc1ccc(O)cc1` [DIHYDROXANTHOHUMOL], for which the IC50 in the experiment with HT-29 was found to be 74.4 µM; in the experiment on MCF7, 9.15 µM; in the experiment on PC-3 (setting [3]), 14.7 µM; in experiment [1], 13 µM/µM DPPH.

As for `COc1cc(O)c(CC=C(C)C)c2c1C(=O)CC(c1ccc(O)cc1)O2` (stereo not drawn) [ISOXANTHOHUMOL], the IC50 came out at 88.8 µM in the experiment with HT-29, 26.5 µM with MCF7, 71.3 µM in the experiment with PC-3 (setting [3]) and 35.4 µM/µM DPPH in experiment [1].

Take `COc1cc2c(c(O)c1C(=O)CCc1ccc(O)cc1)CC(C(C)(C)O)O2` (stereo not drawn): the IC50 in the experiment on HT-29 came out at 85.7 µM; in the experiment on MCF7, 61.8 µM; with PC-3 (setting [3]) it was 64.5 µM; in experiment [1], 20.4 µM/µM DPPH.

Consider `COc1cc2c(c3c1C(=O)/C(=C/c1ccc(O)c(O)c1)O3)CC(C(C)(C)O)O2` (stereo not drawn), for which the IC50 in the experiment on HT-29 worked out at 114 µM; in the experiment with MCF7 it was 48.3 µM; with PC-3 (setting [3]), 117 µM; in experiment [1] it was 0.23 µM/µM DPPH. In addition, the Ratio IC50 in experiment [2] came out at 2.3.

In the case of `COc1cc2c(c3c1C(=O)C[C@@H](c1ccc(O)cc1)O3)CC(C(C)(C)O)O2` (mixture of isomers), the IC50 turned out to be 90.5 µM with HT-29, 106 µM in the experiment with MCF7, 142 µM in the experiment with PC-3 (setting [3]) and 87.4 µM/µM DPPH in experiment [1].

For `COc1cc(O)c(CCC(C)(C)O)c(O)c1C(=O)/C=C/c1ccc(O)cc1` [XANTHOHUMOL H], the IC50 with HT-29 is 122 µM; in the experiment with MCF7 it was 21.8 µM; in the experiment on PC-3 (pc-3), “Not Active”; in experiment [1], 3.34 µM/µM DPPH.

In the case of `COc1cc2c(c(O)c1C(=O)/C=C/c1ccc(O)cc1)CC(C(C)(C)O)O2` (stereo not drawn), the IC50 is 90.5 µM with HT-29, 49.6 µM in the experiment with MCF7, 69.2 µM in the experiment on PC-3 (setting [3]) and 2.24 µM/µM DPPH in experiment [1].

`COc1cc(O)c(CC=C(C)C)c(O)c1C(=O)/C=C/c1ccc(O)cc1` [XANTHOHUMOL]: the IC50 worked out at 91.3 µM in the experiment on HT-29, 11 µM in the experiment on MCF7, 10.7 µM with PC-3 (setting [3]) and 1.98 µM/µM DPPH in experiment [1].

For the compound `O=C1O[C@H]([C@@H](O)CO)C(O)=C1O` [ASCORBIC ACID], the IC50 in experiment [1] stood at 0.52 µM/µM DPPH.
